Activity calls are given as the source filed them.
Experiments:
Assay type in all cases: functional, organism-based
Bacillus cereus = assay: Antibacterial activity against Bacillus cereus at 1 mM by almar blue dye reduction assay
Procedure, shortened: (§1)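 Single-point primary screen at 1 mM using Alamar Blue dye reduction as the growth read-out.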

Candida albicans = assay: Antifungal activity against Candida albicans at 1 mM by almar blue dye reduction assay; procedure, shortened: as §1
Bacillus anthracis = assay: Antibacterial activity against Bacillus anthracis at 1mM by almar blue dye reduction assay
Escherichia coli = assay: Antibacterial activity against Escherichia coli at 1 mM by almar blue dye reduction assay; procedure, shortened: as §1
Bacillus subtilis = assay: Antibacterial activity against Bacillus subtilis at 1 mM by almar blue dye reduction assay; procedure, shortened: as §1
Staphylococcus aureus = assay: Antibacterial activity against Staphylococcus aureus at 1 mM by almar blue dye reduction assay; procedure, shortened: as §1
Cryptococcus neoformans = assay: Antifungal activity against Cryptococcus neoformans at 1 mM by almar blue dye reduction assay; procedure, shortened: as §1
Saccharomyces cerevisiae = assay: Antifungal activity against Saccharomyces cerevisiae at 1 mM by almar blue dye reduction assay; procedure, shortened: as §1
Pseudomonas aeruginosa = assay: Antibacterial activity against Pseudomonas aeruginosa at 1 mM by almar blue dye reduction assay; procedure, shortened: as §1

Measured: Activity

C[C@H](C[C@@H]1CC[C@H]([C@@H](C)C(=O)N2CCN(CC3CCCO3)CC2)O1)n1cc(C#Cc2ccc(Oc3ccccc3)cc2)nn1 (stereo partly specified)
inactive: all assays above

CCN(CC)C(=O)[C@H](C)[C@H]1CC[C@@H](C[C@@H](C)n2cc(C#Cc3ccccc3)nn2)O1
inactive: all assays above

CC(C)NC(=O)[C@H](C)[C@H]1CC[C@@H](C[C@@H](C)n2cc(C#Cc3ccccn3)nn2)O1
inactive: all assays above

C[C@H](C[C@@H]1CC[C@H]([C@@H](C)C(=O)N2CCN(CC3CCCO3)CC2)O1)n1cc(C#CCc2ccccc2)nn1 (stereo partly specified)
inactive: all assays above

CCN(CC)C(=O)[C@H](C)[C@H]1CC[C@@H](C[C@@H](C)n2cc(C#CCN(C)CCc3ccccc3)nn2)O1
inactive: all assays above

C[C@H](C[C@@H]1CC[C@H]([C@@H](C)C(=O)N2CCCC2)O1)n1cc(C#Cc2ccccc2[N+](=O)[O-])nn1
inactive: all assays above

CCN(CC)C(=O)[C@H](C)[C@H]1CC[C@@H](C[C@@H](C)n2cc(C#CCNCCOC)nn2)O1
inactive: all assays above

CCN(CC)C(=O)[C@H](C)[C@H]1CC[C@@H](C[C@@H](C)n2cc(C#Cc3ccccn3)nn2)O1
inactive: all assays above

C[C@H](C[C@@H]1CC[C@H]([C@@H](C)C(=O)N2CCN(CC3CCCO3)CC2)O1)n1cc(C#CCOc2ccccc2)nn1 (stereo partly specified)
inactive: all assays above
